Our source for the Ratio, EC50 and Max response values is ChEMBL document CHEMBL1127795, “Small-molecule immunostimulants. Synthesis and activity of 7,8-disubstituted guanosines and structurally related compounds” (1994).

Test [1] has as its system Mus musculus. As to the kind of experiment: In vivo natural killer cell response in splenocytes of mice injected with 2 mg intravenous dose % lysis of YAC-1 cells at effector: target ratio of 25:1. It is filed as functional. The gist of the method:
(§1)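 Mice dosed intravenously with 2 mg compound, with saline as the vehicle control. Spleens were removed 48 h later. Splenocytes were tested against 5 × 10⁴ ⁵¹Cr-labelled YAC-1 target cells in a 4-h ⁵¹Cr-release assay at four effector:target ratios. Results are mean % lysis ± one standard deviation, N = 3–5 mice per group.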

For test [2], the system named is Mus musculus. Description: In vivo natural killer cell response in splenocytes of mice injected with 2 mg intravenous dose. % lysis of YAC-1 cells at effector: target ratio of 100:1. It is filed as functional. The procedure, abridged:
as §1

Test [3] deals with Mus musculus. Description: In vivo natural killer cell response in splenocytes of mice injected with 2 mg intravenous dose. % lysis of YAC-1 cells at effector: target ratio of 200:1. The test is classed as functional. The gist of the method: as §1
The test system of test [4] is Mus musculus. As to the kind of experiment: In vivo natural killer cell response in splenocytes of mice injected with 2 mg parenteral dose. % lysis of YAC-1 cells at effector: target ratio of 100:1. The test is classed as functional. The procedure, abridged: (§2)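 Each mouse received 2 mg compound, and spleens were taken at 48 h. Splenocyte NK activity was measured as specific lysis of 5 × 10⁴ ⁵¹Cr-labelled YAC-1 cells over 4 h at four effector:target ratios. Results are mean % lysis ± one standard deviation, N = 3–5 mice per group.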

In test [5] the test system is Mus musculus. Description: In vivo natural killer cell response in splenocytes of mice injected with 2 mg parenteral dose. % lysis of YAC-1 cells at effector: target ratio of 25:1. The test is classed as functional. The gist of the method: as §2
Test [6] concerns Mus musculus. As to the kind of experiment: In vivo natural killer cell response in splenocytes of mice injected with 2 mg parenteral dose. % lysis of YAC-1 cells at effector: target ratio of 50:1. The test is classed as functional. The gist of the method:
as §2

Test [7] has as its system Mus musculus. As to the kind of experiment: In vivo natural killer cell response in splenocytes of mice injected with 2 mg subcutaneous dose. % lysis of YAC-1 cells at effector: target ratio of 100:1. The test is classed as functional. The procedure, abridged: (§3)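 Mice dosed subcutaneously with 2 mg compound, with sesame oil as the vehicle control. Splenocytes were harvested 48 h after dosing and assayed in a 4-h ⁵¹Cr-release test against 5 × 10⁴ labelled YAC-1 cells at four effector:target ratios. Results are mean % lysis ± one standard deviation, 3–5 mice per group.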

For test [8], the system named is Mus musculus. As to the kind of experiment: In vivo natural killer cell response in splenocytes of mice injected with 2 mg subcutaneous dose. % lysis of YAC-1 cells at effector: target ratio of 200:1. It is filed as functional. The gist of the method:
as §3

Test [9] deals with Mus musculus. Description: In vivo natural killer cell response in splenocytes of mice injected with 2 mg subcutaneous dose. % lysis of YAC-1 cells at effector: target ratio of 25:1. The test is classed as functional. The procedure, abridged:
as §3

Test [10] has as its system Mus musculus. Description: In vivo natural killer cell response in splenocytes of mice injected with 2 mg subcutaneous dose. % lysis of YAC-1 cells at effector: target ratio of 50:1. It is filed as functional. The gist of the method: as §3
In test [11] the test system is Mus musculus. As to the kind of experiment: In vivo natural killer cell response in splenocytes of mice injected with 2 mg intravenous dose. % lysis of YAC-1 cells at effector: target ratio of 50:1. The test is classed as functional. The procedure, abridged:
as §1

Test [12] concerns Mus musculus. As to the kind of experiment: In vivo natural killer cell response in splenocytes of mice injected with 2 mg parenteral dose % lysis of YAC-1 cells at effector: target ratio of 200:1. It is filed as functional. The gist of the method:
as §2

The species entered for test [13] is Mus musculus. Description: Ability to act as B-cell mitogens. The test is classed as functional. Particulars: read-out: ED50 (the source's name). The gist of the method:
(§4)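 CBA/CaJ mouse spleen cells (1 × 10⁵/0.2 mL) exposed to graded compound concentrations, dissolved in water or DMSO and diluted in medium, for 24 h. [³H]thymidine then added for a further 24 h; incorporation by scintillation counting. ED50 and maximal response expressed relative to a concurrently run standard (loxoribine in most cases).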

The species entered for test [14] is Mus musculus. As to the kind of experiment: Percent of maximum response was tested for its ability to act as B-cell mitogens (mitogenicity). It is filed as functional. The procedure, abridged: as §4
The species entered for test [15] is Mus musculus. Description: Percent of maximum response was tested to augment the antibody response of B cells to sheep red blood cell challenge. The test is classed as functional. The procedure, abridged: (§5)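 CBA/CaJ spleen cells depleted of T cells with anti-T cell monoclonal antibody (1:1000, 30 min, 4 °C) then complement (37 °C, 45 min). Cultured ± 0.1% SRBC antigen in serum-containing medium with compound from zero to 10⁻³ M for 4 d. Plaque-forming cells counted in agarose with guinea pig complement. ED50 and maximal response relative to a concurrent standard.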

The species entered for test [16] is Mus musculus. Description: Augment antibody response of B cells to sheep red blood cell (SRBC) challenge (adjuvanticity). The test is classed as functional. Particulars: read-out: ED50 (the source's name). The procedure, abridged: as §5
Test [17] has as its system YAC-1. As to the kind of experiment: Stimulation of natural killer (NK) response in Yac-1 cell line (mouse, lymphoma). The test is classed as functional. The conditions noted are these: read-out: ED50 (the source's name).
For test [18], the system named is YAC-1. Description: Percent of maximum response was tested for its ability to stimulate the natural killer response in murine in vitro cell assays. It is filed as functional, Mus musculus.
The species entered for test [19] is Mus musculus. Description: Effective dose was tested for its ability to act as B-cell mitogens (mitogenicity). It is filed as functional. Particulars: read-out: ED50 (the source's name). The procedure, abridged:
as §4

The subject of test [20] is YAC-1. Description: Tested for its ability to stimulate the natural killer (NK) response in murine in vitro cell assays. It is filed as functional. Particulars: Mus musculus, read-out: ED50 (the source's name).
Test [21] concerns YAC-1. As to the kind of experiment: Percent of maximum response was tested for its ability to stimulate the natural killer (NK) response in murine in vitro cell assays. It is filed as functional, Mus musculus.
For test [22], the system named is Mus musculus. As to the kind of experiment: In vivo natural killer cell response in splenocytes of mice injected with 2 mg intravenous dose % lysis of YAC-1 cells at effector: target ratio of 100:1. The test is classed as functional. The gist of the method:
as §1

In test [23] the test system is Mus musculus. As to the kind of experiment: In vivo natural killer cell response in splenocytes of mice injected with 2 mg intravenous dose % lysis of YAC-1 cells at effector: target ratio of 200:1. The test is classed as functional. The procedure, abridged:
as §1

Test [24] relates to Mus musculus. As to the kind of experiment: In vivo natural killer cell response in splenocytes of mice injected with 2 mg intravenous dose % lysis of YAC-1 cells at effector: target ratio of 50:1. The test is classed as functional. The procedure, abridged: as §1
Test [25] concerns Mus musculus. Description: In vivo natural killer cell response in splenocytes of mice injected with 2 mg parenteral dose % lysis of YAC-1 cells at effector: target ratio of 50:1. The test is classed as functional. The gist of the method:
as §2

Test [26] concerns Mus musculus. As to the kind of experiment: In vivo natural killer cell response in splenocytes of mice injected with 2 mg parenteral dose % lysis of YAC-1 cells at effector: target ratio of 100:1. The test is classed as functional. The procedure, abridged:
as §2

The structures appear in SMILES notation. Where “and” joins values, the source holds several entries; their conditions need not be identical. Equal values may be shown once.

As for `C=CCn1c(=O)n([C@@H]2O[C@H](CO)[C@@H](O)[C@H]2O)c2nc(N)[nH]c(=O)c21` [LOXORIBINE], the Ratio in the test with Mus musculus [1] is on record as 22.8; in the test on Mus musculus [2] it was 48.9; in the test on Mus musculus [3], 52.2; in the test with Mus musculus [4], 18.9; in the test with Mus musculus [5], 7.7; in the test on Mus musculus [6], 11.8. The Ratio in the test on Mus musculus [7] is 19.5; in the test on Mus musculus [8], 27.6; in the test with Mus musculus [9], 9.3; with Mus musculus [10], 12.7; with Mus musculus [11], 38.6; in the test with Mus musculus [12], 29.6. Also, the EC50 in the test filed under Mus musculus [13] was found to be 10 µM; in the test filed under Mus musculus [16] it was 3 µM; in the test with YAC-1 [17], 13 µM. Moreover, the Max response in the test filed under Mus musculus [14], in the test filed under Mus musculus [15] and in the test on YAC-1 [18] was 100% each time.
Take `C=CCn1c(=O)n(C2CN(CCCC)CC(CO)O2)c2nc(N)nc(O)c21` (configuration not stated): the values for the EC50 in the test filed under Mus musculus [19], in the test listed under Mus musculus [16] and in the test on YAC-1 [20] were 49 µM, 5 µM and 17 µM, respectively. Further, the Max response in the test listed under Mus musculus [14] is recorded as 52%; in the test listed under Mus musculus [15], 38%; in the test with YAC-1 [21] it was 94%.
Take `C=CCn1c(=O)n(C2C=CC(CO)O2)c2nc(N)nc(O)c21` (configuration not stated): the Ratio is 36.4 in the test with Mus musculus [22]; 47.4 in the test with Mus musculus [23]; 16.1 in the test on Mus musculus [1]; 25.7 with Mus musculus [24]; 25.2 with Mus musculus [25]; 33.2 and 15.7 in the test with Mus musculus [26]. Also, the Ratio in the test on Mus musculus [12] was 50.8. For the same compound, the EC50 in the test listed under Mus musculus [13] was 30 µM; in the test listed under Mus musculus [16], 6 µM; in the test with YAC-1 [17] it was 11 µM. For the same compound, the Max response in the test filed under Mus musculus [14] was found to be 84%; in the test filed under Mus musculus [15], 45%; in the test on YAC-1 [18], 89%.
